Results as given in ChEMBL document CHEMBL3098105, “7,7'-Diazaindirubin--a small molecule inhibitor of casein kinase 2 in vitro and in cells” (Bioorg Med Chem, 2014).
The source made the active and inactive calls. No cut-off for these calls is given here.

How the values were obtained:
[1] = target: Interleukin-1 receptor-associated kinase 4 (Homo sapiens) (UniProt Q9NWZ3); assay: Inhibition of human IRAK4 assessed as residual activity at 1 uM relative to control
[2] = target: Serine/threonine-protein kinase Nek2 (Homo sapiens) (UniProt P51955); assay: Inhibition of human NEK2 assessed as residual activity at 1 uM relative to control
[3] = target: Platelet-derived growth factor receptor alpha (Homo sapiens) (UniProt P16234); assay: Inhibition of human PDGFRalpha assessed as residual activity at 1 uM relative to control
[4] = target: Serine/threonine-protein kinase TBK1 (Homo sapiens) (UniProt Q9UHD2); assay: Inhibition of human TBK1 assessed as residual activity at 1 uM relative to control
[5] = target: Insulin-like growth factor 1 receptor (Homo sapiens) (UniProt P08069); assay: Inhibition of IGF1-R (unknown origin) assessed as residual activity at 10 uM relative to control
[6] = tested on: MDA-MB-231; assay: Antiproliferative activity against human MDA-MB-231 cells after 3 days by sulforhodamine B assay; format: functional; conditions: MDA-MB-231, 72 h
Procedure, shortened: (§1)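 Tested in the NCI 60 cell line panel. GI50 is the concentration giving 50% inhibition of cell growth, and values are the mean of two series of tests.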

[7] = target: Serine/threonine-protein kinase 4 (Homo sapiens) (UniProt Q13043); assay: Inhibition of human MST1 assessed as residual activity at 1 uM relative to control
[8] = target: Epidermal growth factor receptor (Homo sapiens) (UniProt P00533); assay: Inhibition of EGF-R (unknown origin) assessed as residual activity at 10 uM relative to control
[9] = tested on: MCF7; assay: Induction of late stage apoptosis in CK2-deficient human MCF7 cells at 0.25 to 4 uM after 24 hrs using propidium iodide/annexin V staining by FACS analysis; format: functional, cell-based
Procedure, shortened: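 MCF7 cells were then treated for 24 h, stained with FITC-annexin V in HEPES pH 7.4 binding buffer with 1.8 mM CaCl2 (15 min, dark, room temperature), then with PI (10 min), and analysed by FACS.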

[10] = target: Proto-oncogene tyrosine-protein kinase ROS (Homo sapiens) (UniProt P08922); assay: Inhibition of human Ros assessed as residual activity at 1 uM relative to control
[11] = target: Protein kinase C alpha type (Homo sapiens) (UniProt P17252); assay: Inhibition of human PKCalpha assessed as residual activity at 1 uM relative to control
[12] = Antiproliferative activity against human Hs 578T cells after 3 days by sulforhodamine B assay; format: functional; conditions: 72 h; procedure, shortened: as §1
[13] = target: Protein kinase C beta type (Homo sapiens) (UniProt P05771); assay: Inhibition of human PKCbeta2 assessed as residual activity at 1 uM relative to control
[14] = target: Casein kinase II (Homo sapiens) (UniProt P67870+P68400+P19784); assay: Inhibition of CK2 in human MCF7 cells assessed as reduction of Akt phosphorylation at S473 at 1 uM after 30 mins by Western blot analysis; format: cell-based
Procedure, shortened: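 MCF7 cells were grown at 37 °C and 5% CO2 in DMEM with 10% heat-inactivated FBS and penicillin/streptomycin. Cells were exposed to 1 µM for the indicated times, with DMSO as the untreated control. Extracts were made in urea lysis buffer, and 20–40 µg protein was run on 10% SDS–PAGE. Blots were probed with primary antibodies (1:1000, overnight, 4 °C) and read by ECL, with β-actin as loading control.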

[15] = target: Ribosomal protein S6 kinase alpha-3 (Homo sapiens) (UniProt P51812); assay: Inhibition of human Rsk2 assessed as residual activity at 1 uM relative to control
Sequence of Ribosomal protein S6 kinase alpha-3 (Homo sapiens) (P51812 whole entry): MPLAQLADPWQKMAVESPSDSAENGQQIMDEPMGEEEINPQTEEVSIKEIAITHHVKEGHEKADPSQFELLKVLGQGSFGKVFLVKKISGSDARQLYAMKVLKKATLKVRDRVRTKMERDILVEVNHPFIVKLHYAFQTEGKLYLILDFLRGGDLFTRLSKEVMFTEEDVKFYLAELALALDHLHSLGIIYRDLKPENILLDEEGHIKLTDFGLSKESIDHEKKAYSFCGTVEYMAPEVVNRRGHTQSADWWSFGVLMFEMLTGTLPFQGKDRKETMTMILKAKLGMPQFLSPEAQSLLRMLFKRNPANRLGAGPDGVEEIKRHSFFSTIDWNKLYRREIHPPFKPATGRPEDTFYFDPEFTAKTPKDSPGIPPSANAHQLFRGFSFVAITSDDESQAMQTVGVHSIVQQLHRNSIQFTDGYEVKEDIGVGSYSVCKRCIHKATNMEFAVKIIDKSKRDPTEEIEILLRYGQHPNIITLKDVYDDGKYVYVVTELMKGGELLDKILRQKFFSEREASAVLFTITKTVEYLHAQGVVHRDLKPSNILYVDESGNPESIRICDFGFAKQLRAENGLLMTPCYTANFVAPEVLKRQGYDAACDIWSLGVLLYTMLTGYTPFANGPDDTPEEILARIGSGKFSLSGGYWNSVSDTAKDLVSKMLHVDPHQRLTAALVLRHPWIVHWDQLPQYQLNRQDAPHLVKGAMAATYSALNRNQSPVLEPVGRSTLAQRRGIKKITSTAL

Sequence of Serine/threonine-protein kinase 4 (Homo sapiens) (Q13043 whole entry): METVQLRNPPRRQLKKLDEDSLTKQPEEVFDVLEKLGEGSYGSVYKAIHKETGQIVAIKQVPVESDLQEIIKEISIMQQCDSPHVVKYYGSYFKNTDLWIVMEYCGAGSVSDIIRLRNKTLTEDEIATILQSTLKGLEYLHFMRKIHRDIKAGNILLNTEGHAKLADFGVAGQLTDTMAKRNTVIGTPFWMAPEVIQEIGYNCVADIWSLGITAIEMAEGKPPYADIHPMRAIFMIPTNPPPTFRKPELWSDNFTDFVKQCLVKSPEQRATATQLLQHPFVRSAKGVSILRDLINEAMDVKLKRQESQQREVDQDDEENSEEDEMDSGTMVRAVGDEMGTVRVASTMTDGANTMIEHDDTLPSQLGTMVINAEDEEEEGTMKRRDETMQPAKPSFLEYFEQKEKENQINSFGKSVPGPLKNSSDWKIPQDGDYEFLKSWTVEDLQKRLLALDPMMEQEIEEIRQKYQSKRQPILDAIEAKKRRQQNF
Sequence of Insulin-like growth factor 1 receptor (Homo sapiens) (P08069 31-736 limits assumed): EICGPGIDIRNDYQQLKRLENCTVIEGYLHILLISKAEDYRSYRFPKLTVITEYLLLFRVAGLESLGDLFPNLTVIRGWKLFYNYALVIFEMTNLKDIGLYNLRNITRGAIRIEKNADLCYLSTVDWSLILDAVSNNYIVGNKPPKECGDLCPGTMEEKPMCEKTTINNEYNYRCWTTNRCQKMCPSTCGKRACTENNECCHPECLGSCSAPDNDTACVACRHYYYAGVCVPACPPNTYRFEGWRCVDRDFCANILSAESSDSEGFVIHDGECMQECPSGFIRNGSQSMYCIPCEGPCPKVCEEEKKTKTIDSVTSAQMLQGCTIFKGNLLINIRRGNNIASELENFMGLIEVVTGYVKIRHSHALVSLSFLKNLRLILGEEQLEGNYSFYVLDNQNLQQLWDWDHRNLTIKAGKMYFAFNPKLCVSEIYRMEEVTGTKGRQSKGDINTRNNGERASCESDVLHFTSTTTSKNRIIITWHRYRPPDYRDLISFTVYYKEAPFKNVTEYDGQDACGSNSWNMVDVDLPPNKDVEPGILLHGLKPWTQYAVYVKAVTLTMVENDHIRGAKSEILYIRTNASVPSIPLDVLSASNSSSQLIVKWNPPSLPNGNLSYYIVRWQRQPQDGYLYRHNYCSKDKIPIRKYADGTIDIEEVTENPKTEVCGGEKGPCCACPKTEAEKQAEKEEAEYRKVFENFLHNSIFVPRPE
Sequence of Insulin-like growth factor 1 receptor (Homo sapiens) (P08069 741-1367 limits assumed): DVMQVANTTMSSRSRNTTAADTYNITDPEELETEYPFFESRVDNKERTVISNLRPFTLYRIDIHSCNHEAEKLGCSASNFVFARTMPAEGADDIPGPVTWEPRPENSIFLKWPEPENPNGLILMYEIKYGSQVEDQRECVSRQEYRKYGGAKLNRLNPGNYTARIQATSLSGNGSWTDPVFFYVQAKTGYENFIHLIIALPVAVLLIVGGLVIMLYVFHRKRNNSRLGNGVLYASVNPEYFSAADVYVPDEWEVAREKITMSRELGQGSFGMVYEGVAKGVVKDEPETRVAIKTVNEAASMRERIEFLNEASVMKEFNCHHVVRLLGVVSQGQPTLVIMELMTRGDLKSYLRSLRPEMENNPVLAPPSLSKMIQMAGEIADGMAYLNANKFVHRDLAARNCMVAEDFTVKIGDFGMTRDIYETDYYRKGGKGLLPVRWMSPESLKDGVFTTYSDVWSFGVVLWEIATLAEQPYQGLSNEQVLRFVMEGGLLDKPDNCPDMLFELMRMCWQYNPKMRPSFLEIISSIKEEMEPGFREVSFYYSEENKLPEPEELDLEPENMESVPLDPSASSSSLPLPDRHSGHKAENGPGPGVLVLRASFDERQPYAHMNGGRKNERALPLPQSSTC
Sequence of Interleukin-1 receptor-associated kinase 4 (Homo sapiens) (Q9NWZ3 whole entry): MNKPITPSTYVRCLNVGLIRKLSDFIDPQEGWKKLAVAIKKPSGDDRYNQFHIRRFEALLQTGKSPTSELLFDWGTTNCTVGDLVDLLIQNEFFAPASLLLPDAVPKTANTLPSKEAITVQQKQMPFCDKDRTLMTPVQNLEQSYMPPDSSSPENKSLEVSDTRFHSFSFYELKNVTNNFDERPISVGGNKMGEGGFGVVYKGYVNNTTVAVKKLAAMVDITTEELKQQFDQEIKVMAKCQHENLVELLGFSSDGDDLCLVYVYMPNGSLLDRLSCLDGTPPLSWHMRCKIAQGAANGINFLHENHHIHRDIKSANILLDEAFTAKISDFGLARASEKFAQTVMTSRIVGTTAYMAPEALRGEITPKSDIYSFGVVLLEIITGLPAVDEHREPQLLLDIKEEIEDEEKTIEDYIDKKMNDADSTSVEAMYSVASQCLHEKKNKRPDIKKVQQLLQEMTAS
Sequence of Serine/threonine-protein kinase Nek2 (Homo sapiens) (P51955 whole entry): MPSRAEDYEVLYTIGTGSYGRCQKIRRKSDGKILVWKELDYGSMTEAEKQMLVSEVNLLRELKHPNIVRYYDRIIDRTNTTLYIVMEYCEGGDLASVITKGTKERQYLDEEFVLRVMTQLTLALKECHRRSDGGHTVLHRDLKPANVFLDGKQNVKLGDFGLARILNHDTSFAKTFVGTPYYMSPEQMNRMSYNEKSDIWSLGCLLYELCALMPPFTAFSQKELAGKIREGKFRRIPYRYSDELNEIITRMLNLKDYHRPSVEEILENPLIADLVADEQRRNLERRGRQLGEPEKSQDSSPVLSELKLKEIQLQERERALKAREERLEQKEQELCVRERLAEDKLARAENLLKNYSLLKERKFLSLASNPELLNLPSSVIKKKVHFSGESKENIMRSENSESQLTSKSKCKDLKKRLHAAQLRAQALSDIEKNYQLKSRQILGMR
Sequence of Protein kinase C beta type (Homo sapiens) (P05771 2-671 limits assumed): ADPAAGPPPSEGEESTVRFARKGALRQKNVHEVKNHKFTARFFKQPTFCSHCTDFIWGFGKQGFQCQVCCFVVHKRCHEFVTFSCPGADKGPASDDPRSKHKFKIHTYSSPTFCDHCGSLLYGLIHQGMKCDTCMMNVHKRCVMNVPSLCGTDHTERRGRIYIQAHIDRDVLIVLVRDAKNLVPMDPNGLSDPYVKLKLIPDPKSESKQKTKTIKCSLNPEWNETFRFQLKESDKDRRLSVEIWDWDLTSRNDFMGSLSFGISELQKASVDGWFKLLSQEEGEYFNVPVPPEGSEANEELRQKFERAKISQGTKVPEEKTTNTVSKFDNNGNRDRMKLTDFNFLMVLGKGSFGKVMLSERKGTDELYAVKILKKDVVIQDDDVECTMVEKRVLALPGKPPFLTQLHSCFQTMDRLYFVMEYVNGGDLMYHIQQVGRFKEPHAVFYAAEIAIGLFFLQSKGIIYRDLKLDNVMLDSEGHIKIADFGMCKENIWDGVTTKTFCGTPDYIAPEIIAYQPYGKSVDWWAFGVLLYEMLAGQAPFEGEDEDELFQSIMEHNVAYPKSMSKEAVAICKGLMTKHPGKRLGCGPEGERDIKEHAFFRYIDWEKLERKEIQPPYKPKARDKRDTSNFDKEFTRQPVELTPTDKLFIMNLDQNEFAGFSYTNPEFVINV

Activity [1]: 93% | Activity [2]: 101% | Activity [3]: 96% | Activity [4]: 120% | Activity [5]: 94% | GI50 [6]: 1700 nM | Activity [7]: 96% | Activity [8]: 95% | Activity [10]: 102% | Activity [11]: 88% | Activity [13]: 101% | inhibition [14]: Active | Activity [15]: 94%
SMILES: O=C1Nc2ncccc2/C1=C1/Nc2ncccc2C1=O
Activity [9]: inactive | GI50 [12]: 1670 nM
